# Test results taken from PubChem BioAssay AID2608 (Broad Institute, 2010).
# Tested on: BJeLR fibroblasts viability, alamar blue fluorescence, 48 h
# Assay: BJeLR fibroblast killing, alamar blue viability – cell-based, alamar blue fluorescence, 48 h, powder samples, dose response (AID 2608)
# Method in brief: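 Material: BJ fibroblasts transformed with hTERT, SV40 LT/ST and HRASV12 | Amount: 1000 cells/well | Medium: DMEM/M199 growth medium supplemented with FBS | Dosing: 2-fold compound dilution series, 0.01–5.33 µg/mL final | Incubation: 48 h exposure, 37 °C, 5% CO2, ~16 h alamar blue | Signal: Alamar blue fluorescence, excitation 544 nm, emission 590 nm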
row,Structure (SMILES),EC50 [nM]
1,Cc1ccc(N(C(=O)CCl)C(C(=O)NC2CCCCC2)c2cccnc2)cc1C (centres undefined),160
2,CCOc1ccc(Nc2nc(N)nc(CCl)n2)cc1,226
3,COC(=O)[C@@H]1Cc2c([nH]c3ccccc23)C(C)(C)N1C(=O)CCl,475
4,CCCCCCCN(C(=O)CCl)c1cccc(C)c1,119
5,COc1ccc(CN(CCC(c2ccccc2)c2ccc(OC(C)C)cc2)C(=O)CCl)cc1OC (centres undefined),642
6,COc1cccc(N(C(=O)CCl)C(C(=O)NCCc2ccccc2)c2cccs2)c1 (centres undefined),168
7,Cc1ccc(C2CC(c3cccs3)=NN2C(=O)CCl)cc1 (centres undefined),776
8,COc1ccc(C(C(=O)NC2CCCCC2)N(C(=O)CCl)c2cccc(Cl)c2)cc1 (centres undefined),171
9,COc1ccc(C(C(=O)NC2CCCCC2)N(C(=O)CCl)c2ccc(C)cc2)cc1 (centres undefined),161
10,Nc1nc(CCl)nc(Nc2ccc3ccccc3c2)n1,85
11,O=C(CCl)N=c1sccn1Cc1ccccc1Cl,149
12,C=CCOc1ccccc1CN(C(=O)CCl)c1ccc2c(c1)OCO2,855
13,COc1ccc(N(C(=O)CCl)C(C(=O)NCCc2ccccc2)c2cccs2)cc1Cl (centres undefined),26
14,COc1ccc(N(C(=O)CCl)C(C(=O)NCCc2ccccc2)c2cccs2)cc1 (centres undefined),217
